Values joined by “and” are separate entries in the source; they are usually repeats but may differ in a detail not shown here. Equal entries are not always repeated.
Tested on: Fibroblast
Assay: Multiplex assay against human fibroblast
Assay type: toxicity, cell-based
Conditions: number of replicates 2
In short: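 Compound was added to live cells that had been stained at seeding with Hoechst33342, BioTracker Green Microtubule Cytoskeleton Dye, MitoTracker Red and Annexin V Alexa Fluor 680, and imaging followed on a CQ1 microscope at 37°C and 5% CO2. CellPathfinder machine-learning gating divided cells into Hoechst high-intensity objects or normal cells, normal cells into healthy, pyknosed or fragmented nuclei, and pyknosed cells into mitotic or apoptotic. Tubulin, mitochondrial-mass and membrane-permeability phenotypes are per cents of healthy-nucleus cells.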

[1] = 12 h, 1 µM, compound concentration 1 uM
[2] = 12 h, 10 µM, compound concentration 10 uM
[3] = 24 h, 1 µM, compound concentration 1 uM
[4] = 24 h, 10 µM, compound concentration 10 uM
[5] = 48 h, 1 µM, compound concentration 1 uM
[6] = 48 h, 10 µM, compound concentration 10 uM

NCC1CCC(CNc2nc(NCc3ccccc3OC(F)(F)F)ncc2[N+](=O)[O-])CC1 (stereo not given)
Population Apoptotic (%) [1]: 46% and 42%
Population Fragmented Nuclei (%) [1]: 9%
Population Healthy Nuclei (%) [1]: 68% and 62%
Population Hoechst High Intensity Objects (%) [1]: 0%
Population Membrane Permeable-Phenotype (%) [1]: 7% and 9%
Population Mitochondria Different-Phenotype (%) [1]: 1% and 2%
Population Mitotic Cells (%) [1]: 53% and 57%
Population Normal (%) [1]: 100% and 99%
Population Pyknosed Nuclei (%) [1]: 21% and 27%
Population Tubulin-Different-Phenotype (%) [1]: 60% and 45%
Total Cell Count [1]: 205 and 224
Population Apoptotic (%) [2]: 34% and 27%
Population Fragmented Nuclei (%) [2]: 14% and 23%
Population Healthy Nuclei (%) [2]: 54% and 60%
Population Hoechst High Intensity Objects (%) [2]: 0%
Population Membrane Permeable-Phenotype (%) [2]: 6% and 9%
Population Mitochondria Different-Phenotype (%) [2]: 28% and 18%
Population Mitotic Cells (%) [2]: 65% and 72%
Population Normal (%) [2]: 100%
Population Pyknosed Nuclei (%) [2]: 31% and 16%
Population Tubulin-Different-Phenotype (%) [2]: 84% and 87%
Total Cell Count [2]: 135 and 286
Population Apoptotic (%) [3]: 64% and 60%
Population Fragmented Nuclei (%) [3]: 10% and 15%
Population Healthy Nuclei (%) [3]: 67% and 62%
Population Hoechst High Intensity Objects (%) [3]: 0% and 1%
Population Membrane Permeable-Phenotype (%) [3]: 0% and 1%
Population Mitochondria Different-Phenotype (%) [3]: 8%
Population Mitotic Cells (%) [3]: 35% and 40%
Population Normal (%) [3]: 100% and 98%
Population Pyknosed Nuclei (%) [3]: 22% and 21%
Population Tubulin-Different-Phenotype (%) [3]: 50% and 37%
Total Cell Count [3]: 202 and 217
Population Apoptotic (%) [4]: 81% and 62%
Population Fragmented Nuclei (%) [4]: 21% and 22%
Population Healthy Nuclei (%) [4]: 58% and 67%
Population Hoechst High Intensity Objects (%) [4]: 0%
Population Membrane Permeable-Phenotype (%) [4]: 5% and 3%
Population Mitochondria Different-Phenotype (%) [4]: 54% and 59%
Population Mitotic Cells (%) [4]: 18% and 37%
Population Normal (%) [4]: 100%
Population Pyknosed Nuclei (%) [4]: 20% and 9%
Population Tubulin-Different-Phenotype (%) [4]: 93%
Total Cell Count [4]: 132 and 274
Population Apoptotic (%) [5]: 70% and 72%
Population Fragmented Nuclei (%) [5]: 10% and 13%
Population Healthy Nuclei (%) [5]: 72% and 65%
Population Hoechst High Intensity Objects (%) [5]: 0%
Population Membrane Permeable-Phenotype (%) [5]: 4% and 3%
Population Mitochondria Different-Phenotype (%) [5]: 2% and 4%
Population Mitotic Cells (%) [5]: 29% and 27%
Population Normal (%) [5]: 100%
Population Pyknosed Nuclei (%) [5]: 16% and 20%
Population Tubulin-Different-Phenotype (%) [5]: 38% and 35%
Total Cell Count [5]: 210 and 217
Population Apoptotic (%) [6]: 90% and 66%
Population Fragmented Nuclei (%) [6]: 28% and 36%
Population Healthy Nuclei (%) [6]: 65% and 58%
Population Hoechst High Intensity Objects (%) [6]: 1% and 0%
Population Membrane Permeable-Phenotype (%) [6]: 0% and 4%
Population Mitochondria Different-Phenotype (%) [6]: 34% and 30%
Population Normal (%) [6]: 98% and 99%
Population Pyknosed Nuclei (%) [6]: 6% and 4%
Population Tubulin-Different-Phenotype (%) [6]: 92% and 91%
Total Cell Count [6]: 160 and 339

COc1cc(C(=O)NC2CCN(C)CC2)ccc1Nc1ncc(C(F)(F)F)c(NCc2ccc(C)cc2N(C)S(C)(=O)=O)n1.O=CO.O=CO
Population Apoptotic (%) [1]: 44% and 53%
Population Fragmented Nuclei (%) [1]: 24% and 14%
Population Healthy Nuclei (%) [1]: 64% and 61%
Population Hoechst High Intensity Objects (%) [1]: 1% and 0%
Population Membrane Permeable-Phenotype (%) [1]: 8% and 11%
Population Mitochondria Different-Phenotype (%) [1]: 3% and 4%
Population Mitotic Cells (%) [1]: 55% and 46%
Population Normal (%) [1]: 98% and 100%
Population Pyknosed Nuclei (%) [1]: 10% and 24%
Population Tubulin-Different-Phenotype (%) [1]: 64% and 46%
Total Cell Count [1]: 277 and 215
Population Apoptotic (%) [2]: 63% and 46%
Population Fragmented Nuclei (%) [2]: 6% and 16%
Population Healthy Nuclei (%) [2]: 27% and 55%
Population Hoechst High Intensity Objects (%) [2]: 0%
Population Membrane Permeable-Phenotype (%) [2]: 6% and 8%
Population Mitochondria Different-Phenotype (%) [2]: 15%
Population Mitotic Cells (%) [2]: 36% and 53%
Population Normal (%) [2]: 100% and 99%
Population Pyknosed Nuclei (%) [2]: 66% and 27%
Population Tubulin-Different-Phenotype (%) [2]: 67% and 69%
Total Cell Count [2]: 168 and 259
Population Apoptotic (%) [3]: 63% and 64%
Population Fragmented Nuclei (%) [3]: 21% and 17%
Population Healthy Nuclei (%) [3]: 70% and 66%
Population Hoechst High Intensity Objects (%) [3]: 1% and 0%
Population Membrane Permeable-Phenotype (%) [3]: 4% and 6%
Population Mitochondria Different-Phenotype (%) [3]: 9% and 6%
Population Mitotic Cells (%) [3]: 36% and 35%
Population Normal (%) [3]: 98% and 100%
Population Pyknosed Nuclei (%) [3]: 8% and 16%
Population Tubulin-Different-Phenotype (%) [3]: 53% and 38%
Total Cell Count [3]: 268 and 243
Population Apoptotic (%) [4]: 94% and 92%
Population Fragmented Nuclei (%) [4]: 5% and 12%
Population Healthy Nuclei (%) [4]: 9% and 16%
Population Hoechst High Intensity Objects (%) [4]: 0% and 1%
Population Mitochondria Different-Phenotype (%) [4]: 23% and 62%
Population Mitotic Cells (%) [4]: 5% and 7%
Population Normal (%) [4]: 99% and 98%
Population Pyknosed Nuclei (%) [4]: 85% and 70%
Population Tubulin-Different-Phenotype (%) [4]: 84% and 77%
Total Cell Count [4]: 135 and 166
Population Apoptotic (%) [5]: 94% and 90%
Population Fragmented Nuclei (%) [5]: 27% and 25%
Population Healthy Nuclei (%) [5]: 66% and 65%
Population Hoechst High Intensity Objects (%) [5]: 0%
Population Membrane Permeable-Phenotype (%) [5]: 6% and 5%
Population Mitochondria Different-Phenotype (%) [5]: 5% and 2%
Population Mitotic Cells (%) [5]: 5% and 9%
Population Normal (%) [5]: 99%
Population Pyknosed Nuclei (%) [5]: 6% and 8%
Population Tubulin-Different-Phenotype (%) [5]: 43% and 20%
Total Cell Count [5]: 267 and 253
Population Apoptotic (%) [6]: 97% and 96%
Population Fragmented Nuclei (%) [6]: 27% and 31%
Population Healthy Nuclei (%) [6]: 16% and 15%
Population Hoechst High Intensity Objects (%) [6]: 0%
Population Membrane Permeable-Phenotype (%) [6]: 31% and 30%
Population Mitochondria Different-Phenotype (%) [6]: 9% and 26%
Population Mitotic Cells (%) [6]: 2% and 3%
Population Normal (%) [6]: 100%
Population Pyknosed Nuclei (%) [6]: 56% and 53%
Population Tubulin-Different-Phenotype (%) [6]: 81% and 78%
Total Cell Count [6]: 132 and 153
